A selection: hits, their analogues and other compounds. The true share with any hit is near 2.3%.
LMPTP block = LMPTP phosphatase inhibitors, primary screen, biochemical, fluorescence intensity, uHTS | inhibition, % at 20 µM | Low molecular weight phosphotyrosine protein phosphatase (Homo sapiens), P24666 | actives 0.22% (n = 360,000) | recombinant LMPTP-A, OMFP fluorogenic substrate;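 active = compounds that cut the enzyme signal by at least half of the control window in the single-dose screen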
Target sequence (P24666 whole entry, looked up): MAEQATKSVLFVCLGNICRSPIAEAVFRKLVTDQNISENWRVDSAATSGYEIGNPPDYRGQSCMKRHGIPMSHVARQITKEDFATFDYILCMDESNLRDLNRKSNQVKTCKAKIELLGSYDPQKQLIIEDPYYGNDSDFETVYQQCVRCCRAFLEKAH
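material = LMPTP-A | quantity = 0.625 nM enzyme | reagent = OMFP substrate, 400 µM final | buffer or medium = Bis-Tris pH 6.0, DTT, detergent | detection = endpoint fluorescence intensity from OMFP dephosphorylation | dosing = single 20 µM dose | read-out basis = % inhibition relative to no-enzyme and uninhibited control wells | control set = no-enzyme and uninhibited controls | timing = 50 min at room temperature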
DNMT1 block = human DNMT1 methyltransferase inhibitors, primary screen, biochemical, molecular beacon, fluorescence, HinP1I cleavage, uHTS | DNA (cytosine-5)-methyltransferase 1 (Homo sapiens), P26358 | inhibition (reported as % activation of signal), % at 10 µM | actives 0.83% (n = 360,000); in the data active = inhibition above about 50%
Scp1 inh = Scp-1 phosphatase inhibitors, primary screen, biochemical, colorimetric, uHTS; actives 0.88% (n = 340,000); Recombinant Scp1, phosphopeptide, malachite green phosphate absorbance; AID 493091, 2011; inhibition, % at 20 µM;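 active = inhibition above about 50% at 20 µM, limit read from the data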
Target sequence (Q9GZU7 76-261 limits assumed): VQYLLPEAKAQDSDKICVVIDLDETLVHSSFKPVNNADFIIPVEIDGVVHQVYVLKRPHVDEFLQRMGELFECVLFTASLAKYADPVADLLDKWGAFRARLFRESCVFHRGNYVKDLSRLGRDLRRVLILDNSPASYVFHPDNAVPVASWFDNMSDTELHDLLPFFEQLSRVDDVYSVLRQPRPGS
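Material: truncated SCP-1 phosphatase (76-261aa) / Buffer or medium: 50 mM Tris acetate pH 5.5, 0.005% Tween-20, 10 mM MgCl2 / Compound dosing: one concentration, 20 µM, with 1.0% DMSO / Incubation: 45 min room-temperature reaction, 5 min colour, 30 min stabiliser / Detection: colorimetric free-phosphate detection, absorbance 630 nm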
STEP block = STEP phosphatase inhibitors, primary screen, biochemical, fluorescence intensity, uHTS; actives 0.25% (n = 360,000); recombinant STEP, OMFP fluorogenic substrate; AID 588621, 2011; inhibition, % at 20 µM;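 active = inhibition at 20 µM, scaled per plate between control wells, above about 37%, limit read from the data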
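System: STEP (striatal-enriched tyrosine phosphatase) enzyme, cell-free; medium: Bis-Tris pH 6.0 buffer with DTT, detergent; dosing: 20 µM, 1% DMSO; times: reaction 20 min, ambient temperature; detection: fluorescence, 480/540 nm; read-out basis: normalized % inhibition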
SUMO1 PPI mod = modulators of SUMO1 protein-protein interactions, primary screen, biochemical, uHTS | AID 602429, 2012 | Small ubiquitin-related modifier 1 (Homo sapiens), P63165 | inhibition, % at 20 µM | actives 0.33% (n = 360,000) | SUMO1 binding to a labelled peptide, TR-FRET, 1 h; in the data active = inhibition above about 37%
Target sequence (P63165 whole entry, looked up): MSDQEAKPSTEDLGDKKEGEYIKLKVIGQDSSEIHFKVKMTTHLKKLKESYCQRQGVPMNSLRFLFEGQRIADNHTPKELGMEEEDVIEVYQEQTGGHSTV
Rpn11 block = Rpn11 (PSMD14) deubiquitinase inhibitors, primary screen, biochemical, fluorescence polarization, uHTS; human 26S proteasome, Ub4-pepOG fluorescence polarization; 20S core pre-blocked with epoxomicin; actives 0.59% (n = 360,000); AID 588493, 2011; inhibition, % at 20 µM;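 active = inhibition at 20 µM, scaled to each plate's controls, above about 33%, limit read from the data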
A number is an active result; i = inactive; nt = no result shown; + = active, no number.

SMILES	LMPTP block	DNMT1 block	Scp1 inh	STEP block	SUMO1 PPI mod	Rpn11 block
O=c1cc2c(=O)oc3cc(O)c(O)oc3c2c(O)c1O	60.6	i	85.5	96.4	i	i
CC(C)Nc1ncnc2[nH]ncc12	i	i	i	i	i	i
CN(/N=C/c1ccc(-c2ccc([N+](=O)[O-])cc2)o1)c1ccccc1	i	i	i	i	i	nt
Clc1ccc(C2=NCCN2)cc1	i	i	i	i	i	i
Cc1ccc(-c2cc(N)n(-c3ccc(F)cc3)n2)cc1	i	i	i	i	i	i
CC(C)CN(C(=O)COC(=O)c1ccc([N+](=O)[O-])s1)c1c(N)n(Cc2ccccc2)c(=O)[nH]c1=O	i	56	i	i	i	i
NC(=S)NNc1cccc2cccnc12	50	i	i	i	i	i
COc1cccc2c(SCC(=O)N/N=C/c3ccc(O)c(O)c3)cc(C)nc12	i	i	i	i	i	i
Cc1ccc(C2C(C#N)=C(N)OC3=C2C(=O)CCC3)s1 (stereo unspecified)	i	i	i	i	i	i
COc1ccc(NC(=O)C2(C)CCN2Cc2ccc(OC(F)(F)F)cc2)cc1OC (stereo unspecified)	i	i	nt	i	i	i
C#CCOCCOCCOCCNc1nc(N2CCN(C(=O)CCCCCCCCCCNC(=O)[C@@H](CCSC)n3cc(CCO)nn3)CC2)nc(N2CCN(C(=O)CCCCCCCCCCNC(=O)[C@H]([C@@H](C)CC)n3cc(CCCCN=C(N)N)nn3)CC2)n1	i	i	i	i	90.3	87.3
COc1ccc(OCC(=O)OCC(=O)Nc2ccc3[nH]c(=O)[nH]c3c2)cc1	i	i	i	i	62	i
CCCCn1c(=O)c(CCC(=O)OCC(=O)NCc2ccc(OC)c(OC)c2)nc2ccccc21	i	i	i	i	i	i
COc1ccc(Nc2nc(N3CCCC3)c3ccccc3n2)cc1	51.4	i	i	i	i	i
O=C(NC1CCCCC1)C1c2ccccc2OCC(=O)N1Cc1ccco1 (stereo unspecified)	i	nt	nt	nt	i	nt
O=C(NCc1ccco1)c1cc2c(s1)CSC2	nt	nt	99.0	nt	nt	nt
Cc1cc(Nc2ccccc2C(=O)O)n(-c2cccc(Cl)c2)n1	i	i	i	i	41.6	i
COC(=O)Cn1c(C)c(C(C)=O)c(C(C)=O)c1C	i	i	i	i	48	i
CC(C)c1cc(Cn2c3ccccc3c(=O)n2C(C)Cn2cc(-c3ccccc3)nn2)on1 (stereo unspecified)	i	nt	nt	nt	i	nt
CCn1c(C)[n+](CC(O)COCC2CC=CCC2)c2ccccc21 (stereo unspecified)	i	i	86	i	i	i
COC(=O)c1nnn(CC(=O)NC(=O)Nc2ccccc2)c1C(=O)OC	i	i	i	i	i	i
CCCOc1ccc(-c2nc(C#N)c(N3CCC(C(N)=O)CC3)o2)cc1	i	i	i	i	i	i
Cc1ccc(C(=O)COC(=O)c2ccc(Cl)c(N)c2)s1	i	i	i	i	i	i
CC(C)OC(=O)c1ccc(NC(=O)Cn2c(-c3nonc3N)nc3ccccc32)cc1	i	i	i	i	42.7	i
CCC(C(=O)NCc1ccccn1)n1c2ccccc2c2nc(=O)cc(C)n21 (stereo unspecified)	i	i	i	i	i	i
SMILES	LMPTP block	DNMT1 block	Scp1 inh	STEP block	SUMO1 PPI mod	Rpn11 block
CCCCN(CC)C(=O)C1CCC(CNS(=O)(=O)c2cccc3nsnc23)CC1 (stereo unspecified)	i	i	i	i	i	i
CC(CC(=O)OCC(=O)Nc1ccc2[nH]c(=O)[nH]c2c1)c1ccccc1 (stereo unspecified)	i	i	i	i	46	i
O=C(NCCN1CCOCC1)C1CCN(S(=O)(=O)N2CCCCC2)CC1	i	i	i	i	64.4	i
CCc1c(C)nc2c(C#N)c(C)[nH]n2c1=O	i	i	i	i	54	i
O=C(O)c1c2c(nc3ccccc13)/C(=C/c1ccc(O)cc1)CC2	i	87	62	41	i	i
C/C(=N\Nc1ccc(C(=O)O)cc1)c1ccc(Br)cc1	i	i	52	i	i	i
CC1CCN(CC(O)COC2CC(C)CC(C)(C)C2)CC1 (stereo unspecified)	i	i	i	i	i	i
Cc1cc(C(=O)NC2CCCc3c2cnn3-c2ccc(C)c(C)c2)n(C)n1 (stereo unspecified)	i	i	79	i	i	i
CC(C)[C@H](NC(=O)c1c(F)cccc1F)C(=O)OCC(=O)NNC(=O)c1ccccc1	i	i	nt	i	i	i
Cc1cccc(N2CC34C=CC(O3)C(C(=O)O)C4C2=O)c1 (stereo unspecified)	i	i	i	i	i	i
Nc1c(/C=C2/C=CC(=O)C(O)=C2)c(=O)nc2sc(CC(=O)N3CCOCC3)nn12	i	i	71.5	i	i	i
CCc1ccc(NC(=O)C(=O)c2ccccc2NC(C)=O)cc1	i	i	i	i	i	i
Nc1c(/C=C2/C=CC(=O)C(O)=C2)c(=O)nc2sc(CC(=O)N3CCCC3)nn12	i	i	87.9	i	i	i
CN(CCC#N)C(=O)COC(=O)c1ccc(Cl)c(S(=O)(=O)N(C)c2ccccc2)c1	i	i	i	i	i	i
COc1ccc(NC(=O)c2ccco2)cc1NC(=O)c1ccccc1[N+](=O)[O-]	i	i	i	i	i	i
Cn1c(C(=O)OC(C(=O)NCC2CCCO2)c2cccnc2)cc2sccc21 (stereo unspecified)	i	i	57.3	i	i	i
Cc1cc(C(C)(C)C)cc(C)c1Cn1c2[n+](c3ccc(C(F)(F)F)cc31)CCCCC2	i	i	66.1	i	i	i
Cc1ccc2c(nc3s/c(=C\c4ccc(-c5ccccc5C(=O)O)o4)c(=O)n32)c1C	i	62.9	76.2	i	i	nt
Cc1ccc(C(=O)OCC(=O)Nc2ccc3c(c2)OCO3)c(O)c1	i	i	i	i	i	i
CCc1nc2c(OCc3ccc(C#N)cc3)cccn2c1N(C)C(=O)c1cccs1	i	i	nt	i	i	i
CSc1cccc(NC(=O)CNC(=O)C2CCCCC2)c1	i	i	i	i	i	i
O=c1c2ccccc2sn1-c1cc(S(=O)(=O)N2CCOCC2)ccc1N1CCOCC1	i	i	94.1	i	i	i
Fc1ccc2c(-c3cccc(C(F)(F)F)c3)c(-c3ccccc3)ncc2c1	i	i	i	i	i	i
